Experimental data published in the EternaBench riboswitch data.

Tested on: MS2 coat protein
Test: apparent Kd, MS2 coat protein; higher = weaker binding; RNA-MaP array; FMN 200 µM where present
Summary of the method: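 The titrant was SNAP-549-labelled MS2 coat protein, run from 0.7 or 1.5 nM in doubling steps to 3 µM. It was applied to designs transcribed by stalled E. coli RNA polymerase on Illumina sequencing-chip clusters, without ligand first and then with constant ligand, in 100 mM Tris-HCl pH 7.5, 80 mM KCl, 4 mM MgCl2, BSA, DTT, yeast tRNA and Tween-20. The apparent Kd is the median of filtered per-cluster binding-curve fits, with green signal normalised to red-channel RNA signal and control-cluster median Fmax.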

[1] = designed as: OFF switch for flavin mononucleotide, no ligand
[2] = ligand present: flavin mononucleotide, designed as: OFF switch for flavin mononucleotide
[3] = designed as: ON switch for flavin mononucleotide, no ligand
[4] = ligand present: flavin mononucleotide, designed as: ON switch for flavin mononucleotide

Sequence	apparent Kd [1] [nM]	apparent Kd [2] [nM]	apparent Kd [3] [nM]	apparent Kd [4] [nM]
AAGCGGGUCUUCAGGGUAAUGAACAUGAGGAUCACCCAUGUGCAGGAUAUGACGGAUCCGCACCGUCAGAAGGGCACUAAGUAC	24.6	69.9	–	–
GCGAUUUUGUAAGGAUAUACACGAGUUUUAAGUGUAGAAGGUACUUACAUGAGGAUCACCCAUGUAUUAAUGUUUAAUAGUCGC	–	–	8.5	6.84
CCCGUGUGUUAAGGAUAUGGCAGGCGCGUUGAACCAGAAGGUAGCACAUGAGGAUCACCCAUGUGAAUGCUCACGAAUCGAGCG	31.3	26.8	–	–
CUUAUGUAAGGAUAUCAGUAGUAAAAAAAUAAAAUUACUACUGAGAAGGUACAUGAGGAUCACCCAUGUAUCUU	17.6	14	–	–
GGACGUCACAUGAACAUGAGGAUCACCCAUGUAACUAGACAUGAGGAUAUGGAACCUAAUUGGUUCCAGAAGGCAUGGACGUCC	–	–	194	32.2
AAAACUGGAGGAUAUACAUGAGGAUCACCCAUGUGUGGAUGAGCUGUGUCGGCGUCACGUAGAAGGCCACAAAA	40.5	47.5	–	–
AAGGAGUGAGGAUAUGCUGCUCGUCACUUGCGUGAUGAGUAGCAGAAGGCACAUGAGGAUCACCCAUGUAAAAA	41.5	49.7	–	–
CCGGAAUAGCAGGAUAUAGGAGUCGAUAGACACCUAGAAGGGCUGACAUGAGGAUCACCCAUGUGUCCUACCGG	81.2	50.8	–	–
CUGGAUAGAGGAUAUUGUACUGCUGACAUGAGGAUCACCCAUGUAUGUUAACUCGGCCGUCGAGAAGGCUAACAAG	37.7	17.9	–	–
CCGGAAAUAGAGGAUAUAGUACUGGAUACAGUACUAGAAGGCUAUACAUGAGGAUCACCCAUGUGUCCUACCGG	16	32.4	–	–
GACAUGGUCCAGAAGGGCUAUUUAUUUAAGUAUGAUUUAGAACAGCAUAGCAGGAUAUGGCUAACAUGAGGAUCACCCAUGUUC	–	–	20.1	13.3
UGAUAGCACAGAGGAUAUGCGUAGAGUUAUCACUACAUGAGGAUCACCCAUGUAGAAGGCUGUGCUAUCUAAGUCGGAAACGAC	5.89	6.17	–	–
GAGAGAGGAUGAGGAUAUGCAGUAAUAAUGAUAGCAGAAGGCAUAGACAUGAGGAUCACCCAUGUGGGAAUAAUCCAGAGAGAG	–	–	188	272
AUCAGCUCGUGAGGAUAUACAUGAUAGAUCGAUUAAUUAAUUAAUUUAACAUGAGGAUCACCCAUGUAGAAGGUACGAGCUGAU	52.3	50.5	–	–
UCAUUUAUUACAGGAUAUGUUAGUAUACAGUUGUUUGGUUAUUACAUAAUAACAGAAGGGUAGAACAUGAGGAUCACCCAUGUA	–	–	244	113
CGAGUGUGAGGAUAUCCAGCCGGUGGGAUUACGUCGACGCUGGAGAAGGCACAUGAGGAUCACCCAUGUGGACA	111	234	–	–
UGAGCAUCAGGAUAUAUAUGGCGACCGUGAGGUCGAAGGUUACAUGAGGAUCACCCAUGUAGAAGGGAUGUUCU	36.6	147	–	–
CCCAGUGCAUCAGGAUAUCCUCACAUGAGGAUCACCCAUGUAAUGAGCCGAGGAGAAGGGAUGUGAACUCCAGUUACCGAUCGU	–	–	267	42.2
AUACUCAUGUAAGGAUAUGCAGCCGUUUCGGCUGCAGAAGGUACUAUAAUACAUGAGGAUCACCCAUGUCCCUCGCAUUGCGAG	–	–	657	85.9
ACAUGAGGAUCACCCAUGUUUACAUGGAUUAUUAAUCUUGGAUAGGAUAUGUUAGUUAAGUAUUUACAGAAGGAUCAAUUCCUU	27.7	20.2	–	–
AACAAUUAGUAAGGAUAUACUAGCGAUUAGCUUGUAGAAGGUACAGUCUUAUGUAUAACAAAUUAACAUGAGGAUCACCCAUGU	–	–	10.4	7.88
UGAUCGAGAGAUCUUAGAUUCUGGUAGGAUAUACAUUAUGUUUGAAAUACAUGAGGAUCACCCAUGUAGAAGGACUAGAGUCUA	6.71	11.7	–	–
AAAAAGUGAGGAUAUGCUUUUAUUUAUUAUUAUUAUUAUUUGCAGAAGGCACAUGAGGAUCACCCAUGUAAGAA	31.7	24.9	–	–
UUACCUCAUGAGAAGGACAUGAGGAUCACCCAUGUAGGAUAUCGUGGAAGACUGGUAUUGAAUCUUCGGAUUCAAUACCUGUCU	–	–	317	15.7
GCGUAUAUAUUAUUUAUUUAACAGUCAGAAGGUGAGAAGACGACAUGAGGAUCACCCAUGUUAUUCAAGGAUAUGAUAAUGCGC	–	–	27.5	13.3
GACUCGUAAGUGAGGAUAUGGCUGUGCAGCUACAGCCAGAAGGCACAUGAGGAUCACCCAUGUGAUGGAAUUUU	15.9	30.6	–	–
AUACAUGAGGAUCACCCAUGUAAUUAAUUAACUAGUAAGAUCUAGGAUAUCAGCUCGUUUAGAGCUGAGAAGGAGAUCACAUGU	–	–	36.8	15.6
UGAUACAUGAGGGUCUCCCAUGACAUGAGGAUCACCCAUGUGCAGGAUAUACGUGUGAUGGUAUAGUAGAAGGGCAGUCUAUGU	102	133	–	–

Sequence	apparent Kd [1] [nM]	apparent Kd [2] [nM]	apparent Kd [3] [nM]	apparent Kd [4] [nM]
AAUUUAAUACAUGAGGAUCACCCAUGUAAAUUAAUUAAGAUCAAGGAUAUCAGCUCGAAUAGAGCUGAGAAGGUGAUCACAUGU	–	–	351	86.5
AGAAACUACGAGAAGGACAUAUGGUACUUCAGUUACAUGAGGAUCACCCAUGUAGGAUAUCGUAGUUUCAGGAUCGUGAGAUCA	22	169	–	–
UGUUGUAUUACAGGAUAUCUAUUAUAUUUAUUUAGAGAAGGGUAUUCACAUGAGGAUCACCCAUGUAUAUACGAGGAAGUUGUG	–	–	49.6	55.1
UGAGAGUCAGGAUAUCGAAGGUAGUGGAGAGGAGUGUGGUACGAGAAGGGACAUGAGGAUCACCCAUGUAGGUG	322	276	–	–
GACGGAUGUAUAGGAUAUGCUGAGGAAUACUCAGCAGAAGGAUACAUGAGGAUCACCCAUGUAACCGUCAAUAAUAAUAAUAAU	15.7	29.9	–	–
CCGGAUUAGGAGGAUAUAGGAGUCGAUAGACACCUAGAAGGCCUAACAUGAGGAUCACCCAUGUGUCCUACCGG	21.9	90.8	–	–
UAAACAUGAGGAUCACCCAUGUAAUGAUCGGUUGAUGAAAGUGAGGAUAUACAAAAUUUUAUGGAGUAGAAGGCACUGGGUUCU	–	–	49.9	40.3
UGAACAAUGUAGAAGGCCCAUAUUUAUAUAUAGGGAGGAUAUACAUGAGGAUCACCCAUGUAAAGAGCAAGAGGACUUGACAGA	9.27	15.7	–	–
UUGGACGUCGUAGGAUAUGUAGGAUAUUCCUACAUGAGGAUCACCCAUGUUGACAGGGAAGAAGGACAGAAGGACGAUGUCCAU	–	–	17	4.01
AAAGGACAUGAGGAUCACCCAUGUCAGGAUAUCGCUUUAGGACAUACCCAUUAACCUGCGAGAAGGGACGGUGA	32.8	44.6	–	–
CUUUUACAUGAGGAUCACCCAUGUUCUGGCGGGUCAGGAUAUAGAUCGGAUGCGUUCUGUCUAGAAGGGACAUGUU	–	–	67.3	38.1
CGCUAAGAUGGGUCUAAUGGACCACAGGAUAUGCUUGUACAUGAGGAUCACCCAUGUAAUAUUGUGCAGAAGGGUGGAUUCGCG	–	–	66.5	10.8
UGGGAUGGCUAGAAGGCUCCUUAUACUACAGGGAGAGGAUAUGGCACAUGAGGAUCACCCAUGUGUACCUGUAGGUGAUCCACA	113	108	–	–
GGGUUGUGAGGAUAUUAGUUGUACGUCAAUAGACGUAUAAGUGAGAAGGCACAUGAGGAUCACCCAUGUUCCUG	20.8	80.1	–	–
UCAUUUAUCACAGGAUAUAUUAGUAUACAGUUGUUUGGUUAUUACAUAUUAAUAGAAGGGUGGAACAUGAGGAUCACCCAUGUA	–	–	616	282
UGGUACUAGGGAGGAUAUGGGAAGAUACAUGAGGAUCACCCAUGUUUAAGAAUGCCGAGAGGCAACUAGAAGGCCCUAGUACCC	–	–	430	19.1
UGGACCAGUACAGGAUAUGGUGACGCACAUGAGGAUCACCCAUGUCCGCAGCGUGCUCAGCACGCCCAGAAGGGUACUGAUUCG	–	–	718	76.4
UUAAAUCAUGUAGGAUAUGCAUGGCGAAGCUACGCAGAAGGACAUGAGGAUCACCCAUGUUAGAGCUACCGAGUUCGGUGGCAA	112	210	–	–
CAGACGUGAGGAUAUCUGAUGUCUAACUUCGGUUAGACAUCAGAGAAGGCACAUGAGGAUCACCCAUGUCUGAA	76.8	309	–	–
CGGUAUCGACAGAAGGACGUAGCACAUGAGGAUCACCCAUGUCCGUAAUGUAGGAUAUGUACGGCCGAUCUCACGCAACACUAA	–	–	37.1	13
CCAUGCAGUGUGAGGAUAUGCUGGUCCUUGGAUCAGCAGAAGGCACAUGAGGAUCACCCAUGUGAAUAGCGUGG	44.6	356	–	–
ACUAUACGAGGAUAUGCUGUCAGUACUCCGGAGUUAGUUUGACAUGAGGAUCACCCAUGUAGAAGGCGUUUACU	40	30.3	–	–
UGUCCAUAGCAGAAGGACAUAAAUUUCCAUGAAAACAUGAGGAUCACCCAUGUAGGAUAUGCUAUGGACUAAGAGCGAAAGCUC	5.21	10.3	–	–
CUUUUACAUGAGGAUCACCCAUGUUAUGGCGGGUCAGGAUAUAGAUCGGAUGCGUUCUGUCUAGAAGGGACAUGUU	–	–	52.2	33.4
GGCAAAUGAGCAGGAUAUACAGUACAUGCCUAAUGGACUCACGCACAUGAGGAUCACCCAUGUACGUAGAAGGGCUCCGAGGAG	15.2	19.1	–	–
ACAUGAGGAUCACCCAUGUUGAAUUAGGAUAUUUGACUGCACAUGAGGUUCACCCAUGUUCAACCGGAGAAGGGAUUAAUAAUU	–	–	82.5	83.6
GUUUAGUGAGGAUAUGUGGCAUCGCCCGAGCGCGGUCGGCUACAGAAGGCACAUGAGGAUCACCCAUGUUUCUC	38.6	585	–	–
